ChEMBL document CHEMBL3792371 (Bioorg Med Chem Lett, 2016)
Values belong to the compound of their own block, whether it stands above or below them.

Experiments:
[1] = target: Sodium-dependent dopamine transporter (Rattus norvegicus, UniProt P23977); assay: Inhibition of DAT in rat striatal synaptosomes assessed as reduction of [3H]dopamine uptake preincubated for 5 mins followed by [3H]dopamine addition measured after 10 mins by liquid scintillation spectrometric method; assay type: subcellular, Striatum
Sequence of Sodium-dependent dopamine transporter (P23977 whole entry): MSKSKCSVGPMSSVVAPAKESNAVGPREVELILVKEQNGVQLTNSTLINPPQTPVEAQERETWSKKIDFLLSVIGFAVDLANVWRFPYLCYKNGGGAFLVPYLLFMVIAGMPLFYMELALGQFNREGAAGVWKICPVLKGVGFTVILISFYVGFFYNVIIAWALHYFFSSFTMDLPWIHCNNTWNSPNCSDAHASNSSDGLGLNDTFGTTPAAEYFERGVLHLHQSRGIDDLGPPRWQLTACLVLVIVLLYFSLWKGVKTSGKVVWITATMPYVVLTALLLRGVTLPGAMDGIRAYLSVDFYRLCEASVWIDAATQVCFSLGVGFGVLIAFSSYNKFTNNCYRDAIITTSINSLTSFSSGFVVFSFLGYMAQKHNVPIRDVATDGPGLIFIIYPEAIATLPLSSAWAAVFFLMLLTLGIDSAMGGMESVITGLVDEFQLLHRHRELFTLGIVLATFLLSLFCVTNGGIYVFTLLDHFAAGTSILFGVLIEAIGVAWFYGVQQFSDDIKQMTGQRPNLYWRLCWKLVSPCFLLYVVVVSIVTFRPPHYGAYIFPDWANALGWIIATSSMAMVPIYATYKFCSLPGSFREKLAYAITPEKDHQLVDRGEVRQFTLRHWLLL
In short: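 Rat striatum homogenized in ice-cold 0.32 M sucrose with 5 mM NaHCO3 (pH 7.4), spun at 2000g and then 20,000g. Synaptosomes (20 µg protein) were resuspended in oxygenated Krebs'-HEPES buffer (pH 7.4) with pargyline and ascorbic acid. Inhibitor was 0.1 nM–1 mM final (7–9 concentrations), run in duplicate at 34 °C. [3H]DA was 10 nM final. Nonspecific uptake was defined with 10 µM GBR 12909. Reactions were filtered on GF/B filters. Specific uptake was expressed as % of control, n = 3–4 rats.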

[2] = target: Sodium-dependent serotonin transporter (Rattus norvegicus, UniProt P31652); assay: Inhibition of SERT in rat striatal synaptosomes assessed as reduction of [3H]5-HT uptake preincubated for 5 mins followed by [3H]5-HT addition measured after 10 mins by liquid scintillation spectrometric method; assay type: subcellular, Striatum
Sequence of Sodium-dependent serotonin transporter (P31652 whole entry): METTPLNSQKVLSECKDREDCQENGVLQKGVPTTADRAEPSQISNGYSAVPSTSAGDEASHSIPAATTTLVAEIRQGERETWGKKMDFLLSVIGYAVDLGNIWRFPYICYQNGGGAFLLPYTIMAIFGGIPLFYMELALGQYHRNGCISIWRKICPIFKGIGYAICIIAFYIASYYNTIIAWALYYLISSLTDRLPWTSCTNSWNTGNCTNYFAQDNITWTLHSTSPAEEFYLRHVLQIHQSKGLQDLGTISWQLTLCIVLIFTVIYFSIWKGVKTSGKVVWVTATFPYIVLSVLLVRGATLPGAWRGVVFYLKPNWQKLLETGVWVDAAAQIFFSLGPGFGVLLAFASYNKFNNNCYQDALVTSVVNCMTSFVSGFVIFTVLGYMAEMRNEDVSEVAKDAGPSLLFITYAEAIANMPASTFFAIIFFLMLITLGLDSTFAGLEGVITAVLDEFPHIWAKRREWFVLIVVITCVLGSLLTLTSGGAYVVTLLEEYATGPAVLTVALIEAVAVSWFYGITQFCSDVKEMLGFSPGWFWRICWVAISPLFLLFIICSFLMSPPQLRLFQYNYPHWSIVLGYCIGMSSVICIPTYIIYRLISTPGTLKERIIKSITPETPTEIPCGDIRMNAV
In short: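 Rat striatal synaptosomes were made as for the DAT assay: 20 µg protein in oxygenated Krebs'-HEPES buffer (pH 7.4) containing pargyline and ascorbic acid. Inhibitor was 0.1 nM–1 mM final (7–9 concentrations), run in duplicate at 34 °C. [3H]5-HT was 10 nM final. Nonspecific uptake was defined with 10 µM fluoxetine. Filters were washed with ice-cold Krebs' buffer containing 1 mM catechol. Specific uptake was expressed as % of control, n = 4 rats.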

[3] = target: Synaptic vesicular amine transporter (Rattus norvegicus, UniProt Q01827); assay: Inhibition of VMAT2 in rat striatal synaptic vesicle assessed as reduction of [3H]dopamine uptake after 8 mins by liquid scintillation spectrometric method
Sequence of Synaptic vesicular amine transporter (Q01827 whole entry): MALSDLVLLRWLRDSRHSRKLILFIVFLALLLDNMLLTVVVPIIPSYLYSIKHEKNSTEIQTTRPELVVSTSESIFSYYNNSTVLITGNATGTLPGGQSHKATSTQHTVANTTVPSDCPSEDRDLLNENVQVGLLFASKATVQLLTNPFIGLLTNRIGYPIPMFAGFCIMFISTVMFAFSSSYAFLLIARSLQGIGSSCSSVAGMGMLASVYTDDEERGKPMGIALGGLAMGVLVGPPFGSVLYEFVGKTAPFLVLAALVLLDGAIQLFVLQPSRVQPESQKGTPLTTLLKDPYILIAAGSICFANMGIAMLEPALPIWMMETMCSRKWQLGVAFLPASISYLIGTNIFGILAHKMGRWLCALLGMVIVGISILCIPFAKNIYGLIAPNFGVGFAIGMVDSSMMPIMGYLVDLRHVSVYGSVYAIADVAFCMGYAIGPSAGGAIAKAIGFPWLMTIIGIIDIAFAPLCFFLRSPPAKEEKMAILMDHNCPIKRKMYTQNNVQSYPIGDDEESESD
In short: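 Vesicles prepared from rat striata by sucrose homogenisation, osmotic shock and differential centrifugation. Inhibitor at 0.1 nM–10 mM with 0.1 µM [3H]DA. Filtration, then scintillation counting. n = 3–4 rats.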

Rattus norvegicus [4] = species on record: Rattus norvegicus; assay: Selectivity ratio of Ki for DAT in rat striatal synaptosomes to Ki for VMAT2 in rat striatal synaptic vesicle; assay type: subcellular
In short: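 Ratio of DAT Ki to VMAT2 Ki. […] 10 nM [3H]DA then added for 10 min at 34°C. Nonspecific uptake measured with 10 µM GBR 12909. VMAT2 Ki from vesicular [3H]DA uptake.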

Rattus norvegicus [5] = species on record: Rattus norvegicus; assay: Selectivity ratio of Ki for SERT in rat striatal synaptosomes to Ki for VMAT2 in rat striatal synaptic vesicle; assay type: subcellular
In short: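 Ratio of SERT Ki to VMAT2 Ki. […] 10 nM [3H]5-HT then added for 10 min at 34°C. Nonspecific uptake measured with 10 µM fluoxetine. n = 4 rats. VMAT2 Ki from vesicular [3H]DA uptake.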

SMILES: Oc1ccc(CC[C@H]2CCC[C@@H](CCc3ccc(O)cc3)N2)cc1
Ki [1]: 866 nM | Ki [2]: 1030 nM | Ki [3]: 31 nM

SMILES: CN1[C@@H](CCc2ccc(O)cc2)CCC[C@H]1CCc1ccc(OCCF)cc1
Ratio Ki (Rattus norvegicus [4]): 96 | Ki [1]: 2970 nM | Ratio Ki (Rattus norvegicus [5]): 335 | Ki [2]: 10400 nM | Ki [3]: 31 nM

SMILES: OC[C@H](O)CN1[C@@H](CCc2ccc(OCCF)cc2)CCC[C@H]1CCc1ccc(OCCF)cc1
Ratio Ki (Rattus norvegicus [4]): 30 | Ki [1]: 3690 nM | Ratio Ki (Rattus norvegicus [5]): 275 | Ki [2]: 33000 nM | Ki [3]: 120 nM

SMILES: CC(=O)Oc1ccc(CC[C@H]2CCC[C@@H](CCc3ccc(OC(C)=O)cc3)N2C)cc1
Ki [1]: 2130 nM | Ratio Ki (Rattus norvegicus [5]): 163 | Ki [2]: 11600 nM | Ki [3]: 71 nM

SMILES: FCCOc1ccc(CC[C@H]2CCC[C@@H](CCc3ccc(OCCF)cc3)N2)cc1
Ki [1]: 1670 nM | Ki [2]: 640 nM | Ki [3]: 40 nM

SMILES: OC[C@H](O)CN1[C@@H](CCc2ccc(O)cc2)CCC[C@H]1CCc1ccc(O)cc1
Ki [1]: 1430 nM | Ratio Ki (Rattus norvegicus [5]): 331 | Ki [2]: 12900 nM | Ki [3]: 39 nM

Ki [1]: 3430 nM | Ki [2]: 7430 nM | Ki [3]: 140 nM
SMILES: CN1[C@@H](CCc2ccc(OCCF)cc2)CCC[C@H]1CCc1ccc(OCCF)cc1

SMILES: CN1[C@@H](CCc2ccccc2)CCC[C@H]1CCc1ccccc1 [LOBELANE]
Ki [1]: 1050 nM | Ki [2]: 3600 nM

Ki [1]: 1440 nM | Ki [2]: 9360 nM
SMILES: COc1ccc(CC[C@H]2CCC[C@@H](CCc3ccc(OC)cc3)N2C[C@@H](O)CO)cc1

SMILES: OC[C@H](O)CN1[C@@H](CCc2ccc(O)cc2)CCC[C@H]1CCc1ccc(OCCF)cc1
Ratio Ki (Rattus norvegicus [4]): 87 | Ki [1]: 5470 nM | Ki [2]: 1430 nM | Ki [3]: 63 nM

SMILES: CN1[C@@H](CCc2ccc(O)cc2)CCC[C@H]1CCc1ccc(O)cc1
Ki [1]: 1350 nM | Ratio Ki (Rattus norvegicus [5]): 260 | Ki [2]: 12000 nM | Ki [3]: 46 nM

SMILES: Oc1ccc(CC[C@H]2CCC[C@@H](CCc3ccc(OCCF)cc3)N2)cc1
Ki [1]: 1660 nM | Ki [2]: 1050 nM | Ki [3]: 32 nM

Ki [1]: 1470 nM | Ki [2]: 2130 nM | Ki [3]: 220 nM
SMILES: CC(=O)Oc1ccc(CC[C@H]2CCC[C@@H](CCc3ccc(OC(C)=O)cc3)N2)cc1
